Columns and labels:
ABCG2 [1] = target: T1, ABCG2 (Rattus norvegicus, UniProt Q80W57); assay: Asymmetry efflux ratio in MDCK2 cells expressing rat ABCG2 assessed as ABCG2-mediated drug transport ratio at 3 uM after 0.5 to 1 hrs by HPLC method; type: ADME, cell-based
T1 sequence (Q80W57 whole entry): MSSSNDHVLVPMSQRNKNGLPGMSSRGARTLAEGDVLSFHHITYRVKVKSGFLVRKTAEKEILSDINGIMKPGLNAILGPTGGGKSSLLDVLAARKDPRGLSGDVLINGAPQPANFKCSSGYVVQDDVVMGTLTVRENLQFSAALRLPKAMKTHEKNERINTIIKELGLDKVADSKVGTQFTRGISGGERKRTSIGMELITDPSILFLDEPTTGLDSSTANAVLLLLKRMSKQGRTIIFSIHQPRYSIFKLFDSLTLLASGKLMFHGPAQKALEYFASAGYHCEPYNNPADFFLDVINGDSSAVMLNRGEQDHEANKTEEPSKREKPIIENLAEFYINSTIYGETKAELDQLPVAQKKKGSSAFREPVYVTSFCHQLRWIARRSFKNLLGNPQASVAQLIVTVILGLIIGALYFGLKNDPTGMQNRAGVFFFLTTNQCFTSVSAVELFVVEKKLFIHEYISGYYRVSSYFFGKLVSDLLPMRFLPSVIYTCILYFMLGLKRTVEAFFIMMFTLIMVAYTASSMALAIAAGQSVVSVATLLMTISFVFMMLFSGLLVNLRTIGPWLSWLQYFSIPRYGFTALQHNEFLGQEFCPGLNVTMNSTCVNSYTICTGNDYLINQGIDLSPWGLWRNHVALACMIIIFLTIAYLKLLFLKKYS
In short: (§1)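 Mock (empty pcDNA3.1) or rat Abcg2/human ABCG2-transfected MDCKII, G418-selected, seeded on 3.0-μm Transwell filters at 1.0×10^6 cells/well, grown 4 days to TEER >200 Ω·cm². Single isomer loaded apical or basolateral in serum-free Opti-MEM I with 0.2 μCi/ml [3H]mannitol, 37°C 5% CO2. Receiver sampled at 0.5 and 1 h. Quantified by HPLC-UV 290 nm. Permeability = initial rate/(area × donor concentration). Efflux ratio = B→A rate / A→B rate. n = 3, mean ± S.D.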

ABCG2 [2] = target: T2, ABCG2 (Homo sapiens, UniProt Q9UNQ0); assay: Asymmetry efflux ratio in MDCK2 cells expressing human ABCG2 assessed as ABCG2-mediated drug transport ratio at 200 uM after 0.5 to 1 hrs by HPLC method; type: ADME, cell-based; in short: as §1
T2 sequence (Q9UNQ0 whole entry): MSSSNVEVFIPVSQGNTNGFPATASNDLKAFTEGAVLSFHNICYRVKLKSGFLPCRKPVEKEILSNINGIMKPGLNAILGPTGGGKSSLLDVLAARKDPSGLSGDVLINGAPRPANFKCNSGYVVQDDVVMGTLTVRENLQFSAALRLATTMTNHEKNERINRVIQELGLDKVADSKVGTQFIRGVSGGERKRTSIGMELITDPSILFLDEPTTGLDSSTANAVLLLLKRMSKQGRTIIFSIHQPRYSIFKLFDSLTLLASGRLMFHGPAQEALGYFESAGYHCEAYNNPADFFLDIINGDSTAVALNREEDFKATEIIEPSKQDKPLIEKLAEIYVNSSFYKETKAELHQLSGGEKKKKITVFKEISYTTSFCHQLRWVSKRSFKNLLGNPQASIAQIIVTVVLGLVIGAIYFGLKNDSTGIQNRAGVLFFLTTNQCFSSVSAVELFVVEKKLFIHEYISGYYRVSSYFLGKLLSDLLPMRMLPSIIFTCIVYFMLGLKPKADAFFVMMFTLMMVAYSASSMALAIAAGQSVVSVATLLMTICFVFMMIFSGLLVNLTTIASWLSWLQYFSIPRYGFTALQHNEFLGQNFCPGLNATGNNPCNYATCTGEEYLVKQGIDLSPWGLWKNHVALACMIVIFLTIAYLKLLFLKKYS

[3] = target: T3, Broad substrate specificity ATP-binding cassette transporter ABCG2 (Homo sapiens, UniProt Q9UNQ0); assay: Observed permeability in MDCK2 cells expressing human ABCG2 assessed as ABCG2-mediated basolateral to apical transport at 30 uM after 0.5 to 1 hrs by HPLC method; type: ADME, cell-based; conditions: mdck-ii; in short: as §1
T3 sequence (Q9UNQ0 whole entry): T2 sequence (Q9UNQ0 whole entry)

[4] = Asymmetry efflux ratio in MDCK2 cells assessed as drug transport ratio at 30 uM after 0.5 to 1 hrs by HPLC method; type: ADME, cell-based, Canis lupus familiaris, MDCK-II; conditions: dog, MDCK; in short: as §1

| SMILES | efflux ratio at 3 µM (ABCG2 [1]) | efflux ratio at 200 µM (ABCG2 [2]) | Papp [3] [uL/hr/cm2] | efflux ratio at 30 µM [4] |
| --- | --- | --- | --- | --- |
| COc1ccnc(C[S@@+]([O-])c2nc3cc(OC(F)F)ccc3[nH]2)c1OC | 18.7 | 1.42 | 240 | 1.06 |
| COc1ccnc(C[S@+]([O-])c2nc3cc(OC(F)F)ccc3[nH]2)c1OC | 34 | 1 | 211 | 1.07 |

Source: ChEMBL document CHEMBL3525931, “Stereoselective interaction of pantoprazole with ABCG2. II. In vitro flux analysis” (Drug Metab Dispos, 2012)
